Compounds with a hit are over-represented: about 3.3% of the library has one in this group of screens.
HEK293 NFkB inh – inhibitors of PMA/ionomycin-induced NF-kB reporter, primary screen, antigen receptor NF-kB inhibitor project, cell-based, HEK-293 luciferase reporter, luminescence; HEK-293 NF-kB luciferase reporter; inhibition, % at 3 µM; actives 0.21% (n = 62,000);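 active = inhibition above the mean of all tested compounds plus 3 SD, cut at about 40% in these data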
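Signal: luciferase luminescence; Material: HEK-293 cells with stable firefly luciferase reporter driven by four HIV NF-kB elements; Probe or stimulus: PMA with ionomycin; Replication: tested once; Times: 1 h compound pretreatment, then 16 h stimulation at 37 °C, 5% CO2; Benchmarks: DMSO and 10 µM reference inhibitor; Evaluation: per-plate % inhibition versus controls.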
Jurkat tox 60K – cytotoxicity toward Jurkat T cells, primary screen, cytotoxicity control, cell-based, Jurkat E6.1, 60K MLSMR library; actives 1.2% (n = 56,000); AID 463, 2006; inhibition, % at 4 µM; Jurkat E6.1 viability, ATP luminescence, 48 h;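 active = inhibition above the mean inhibition of all tested compounds plus 3 SD, cut at about 28% in these data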
HTR1A agonist – human 5-HT1a receptor agonists, primary screen, cell-based, CHO, Ga15 NFAT-bla reporter; 5-hydroxytryptamine receptor 1A (Homo sapiens), P08908; CHO 5-HT1a Ga15 NFAT-bla reporter, FRET ratio; 0% basal, 100% maximal reference agonist; activation, % at 10 µM; actives 0.56% (n = 65,000); AID 567, 2006;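 active = activation above the screen-wide mean activation plus 3 SD, cut at about 19% in these data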
Target sequence (P08908 whole entry, looked up): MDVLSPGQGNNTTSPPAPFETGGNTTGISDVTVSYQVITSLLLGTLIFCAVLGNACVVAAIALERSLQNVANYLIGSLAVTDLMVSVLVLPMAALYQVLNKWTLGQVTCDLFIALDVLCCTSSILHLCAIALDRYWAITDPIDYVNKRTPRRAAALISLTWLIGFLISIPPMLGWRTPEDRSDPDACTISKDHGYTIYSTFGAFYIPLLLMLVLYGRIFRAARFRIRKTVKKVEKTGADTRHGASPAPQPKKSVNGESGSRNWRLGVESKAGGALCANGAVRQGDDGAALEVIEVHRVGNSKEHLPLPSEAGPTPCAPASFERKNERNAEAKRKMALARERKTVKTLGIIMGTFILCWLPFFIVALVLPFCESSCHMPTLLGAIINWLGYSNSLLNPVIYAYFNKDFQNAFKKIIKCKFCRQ
5HT1E antag – 5-HT1E receptor antagonists, primary screen, cell-based, HTS; inhibition, % at 6 µM; actives 0.99% (n = 65,000); CHO 5-HT1E Ga15 NFAT-bla reporter, FRET, antagonist;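 active = inhibition above a set limit, the mean inhibition across every tested compound plus 3 SD, cut at about 29% in these data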;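 also: signal is the 460 over 535 nm emission ratio of beta-lactamase substrate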
5HT1a antag – human 5-HT1a receptor antagonists, primary screen, cell-based, CHO, Ga15 NFAT-bla reporter; CHO 5-HT1a Ga15 NFAT-bla reporter, antagonist mode; inhibition, % at 10 µM; actives 0.68% (n = 62,000);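 active = inhibition above the mean of all tested compounds plus 3 SD, cut at about 43% in these data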;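 also: receptor stimulated by 5-CT agonist at 100 nM near EC80; beta-lactamase reporter measured by ratiometric fluorescence of a cleavable substrate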
5HT1E ag – 5-HT1E receptor agonists, primary screen, cell-based, HTS; 5-hydroxytryptamine receptor 1E (Homo sapiens), P28566; AID 574, 2007; CHO 5-HT1E Ga15 NFAT-bla reporter, FRET; 0% DMSO wells, 100% control agonist wells; actives 0.69% (n = 65,000); activation, % at 6 µM;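 active = activation above a set limit, the screen-wide mean activation plus 3 SD, cut at about 8.5% in these data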
A number is an active result; 0 = inactive; - = not tested or not shown.

SMILES	HEK293 NFkB inh	Jurkat tox 60K	HTR1A agonist	5HT1E antag	5HT1a antag	5HT1E ag
Cc1cccc(Nc2nc(-c3ccccn3)cs2)n1	0	0	0	36	45	0
CSc1nc(N2CCOCC2)c2c3c(sc2n1)CCC3	0	0	0	29	0	0
COc1cc(C2CC(=O)c3c([nH]c(C(=O)OCCOC(C)C)c3C)C2)cc(OC)c1OC (configuration not stated)	0	43.3	0	0	0	0
Cc1cc(NC(=O)CSc2ccc(-c3nc4cc(C)c(C)cc4[nH]3)cn2)no1	0	-	0	31	0	0
COc1ccccc1N1CCN(C(=O)CSc2nc(C)c(Cc3ccccc3)c(=O)[nH]2)CC1	0	0	0	0	0	20
Fc1ccc(-c2cc3nc4c(c(N5CCOCC5)n3n2)CCCC4)cc1	0	0	0	0	0	0
Cc1cccc(-c2cc3nc4c(c(N5CCCC(O)C5)n3n2)CCC4)c1 (configuration not stated)	0	0	0	49.8	0	0
Cc1cccc(N(CC(=O)NC2CCCCC2)C(=O)c2c(C)noc2C)c1	0	-	0	0	0	0
COc1ccc(C(=O)CSc2nnc(Cn3cnc4ccccc43)o2)cc1	0	92.4	0	0	0	0
CCc1nc(Nc2ccc(N3CCN(C(C)=O)CC3)cc2)c2oc3ccccc3c2n1	0	0	0	33.8	0	0
COc1ccc(-c2nnc3sc(-c4cccs4)nn23)cc1OC	0	0	0	36	0	0
COc1ccc(C(=O)C(CN2CCOCC2)c2ccccc2)cc1F (configuration not stated)	0	96	0	39	76	0
COc1cccc(C(=O)Nc2nnc(-c3cccs3)o2)c1	0	0	0	0	0	0
CC(=O)N1CCN(c2ccc(Nc3ncnc4c3oc3ccccc34)cc2)CC1	0	0	0	0	0	0
O=C(Nc1ccc(N2CCOCC2)cc1)c1cnsn1	42	0	0	0	0	0
COc1ccc(OC)c(S(=O)(=O)n2cnc3cc(C)c(C)cc32)c1	0	0	0	0	0	0
CC1CN(C(=O)CN2C(=O)NC3(CCCCCCC3)C2=O)CC(C)O1 (configuration not stated)	0	0	0	0	0	20
O=S1(=O)Nc2c(ccc3cccnc23)-c2ccccc21	0	67.2	0	61.0	73.5	0
COC(=O)C1=COC(C)C2CN3CCc4c([nH]c5ccccc45)C3CC12 (configuration not stated)	0	0	20	0	0	0
COCc1cc(C)nc(SCC(=O)Nc2cccc3cccnc23)c1C#N	0	0	0	42.1	0	0
Cc1ccc(S(=O)(=O)N(CC(=O)NCc2ccco2)Cc2ccccc2F)cc1	0	0	0	0	0	0
COc1ccc(CCN=CC2=C(O)CCCC2=O)cc1OC	0	0	0	0	0	0
COc1cc(-c2nnc3sc(-c4cccs4)nn23)cc(OC)c1OC	0	0	0	38	0	0
CCC(=O)N1CCN=C1SCc1ccc(Cl)cc1	0	0	0	0	0	0
CCC(C)(C)n1nnnc1C(c1cccc(C#N)c1)N1CCN(c2cccc(C)c2C)CC1 (configuration not stated)	0	0	0	0	0	10
SMILES	HEK293 NFkB inh	Jurkat tox 60K	HTR1A agonist	5HT1E antag	5HT1a antag	5HT1E ag
CCCCN(C)S(=O)(=O)c1ccc(C(=O)Nc2nnc(CSC)o2)cc1	0	52.9	0	0	0	0
c1ccc(-c2cc3c(ccc4nonc43)nn2)cc1	0	0	0	0	0	0
CS(=O)(=O)n1nc(OC(=O)c2cccc3ccccc23)cc1N	0	0	0	0	42.8	0
COc1cccc(OCCN2CCN(c3ncnc4c3cnn4-c3ccccc3)CC2)c1	-	-	0	0	-	0
CCOC(=O)c1c(C)oc2c1c(C=NCc1ccccn1)c(O)c1ccccc12	0	0	0	0	0	0
COc1ccc(C2C(C(=O)Nc3ccccc3)=C(C)Nc3nc(CCCO)nn32)cc1 (configuration not stated)	0	0	0	0	0	0
CCCCN(CCCC)S(=O)(=O)c1ccc(C(=O)Nc2nnc(COC)o2)cc1	0	0	0	0	0	0
COc1cccc(OCc2nc3c4cnn(-c5ccccc5)c4ncn3n2)c1	0	0	24.2	0	0	0
CN(c1ccccc1)c1nc(N2CCCC2)nc(-n2ccnc2)n1	0	0	0	0	53	0
CCOCCOC(=O)c1[nH]c2c(c1C)C(=O)CC(c1ccc(N(C)C)cc1)C2 (configuration not stated)	0	0	0	0	0	0
CCCN(CCC)CCNC(=O)C(NS(=O)(=O)c1ccc2c(c1)CCC(=O)N2)c1ccccc1 (configuration not stated)	0	0	0	0	0	0
CCOc1ccc(S(=O)(=O)n2cnc3cc(C)c(C)cc32)cc1	0	63	0	0	0	0
COc1cc(C)c(S(=O)(=O)N2CCOCC2)cc1C(C)C	0	0	0	0	0	0
COc1cc2c(cc1OC)C(c1ccccc1)N(C(=O)c1ccco1)CC2 (configuration not stated)	0	0	0	0	0	0
COc1cc(CO)cc(Br)c1OCc1cccnc1	0	0	0	0	0	0
COc1ccc(OC)c(C2CC(=O)c3c([nH]c(C(=O)OC(C)C)c3C)C2)c1 (configuration not stated)	0	98.4	0	87.3	71.4	0
COc1ccccc1S(=O)(=O)Cc1ccc(C(=O)NC(C)c2ccc3c(c2)OCCO3)o1 (configuration not stated)	0	0	0	0	0	0
O=C(NCc1ccc(Cl)cc1)c1noc2c1CCCC2	0	0	0	0	0	0
Cc1ccc2nc3c(cc(C#N)c(=O)n3-c3nccs3)c(=O)n2c1	0	0	59	0	0	13
CN1CCN(CC#CCn2c3ccccc3c3ccccc32)CC1	0	0	0	0	0	0
CCCc1ccc(-c2ccc(F)c(N)c2)nc1	0	60	0	0	0	0
O=C(N1CCC(O)(c2cccnc2)CC1)C12CC3CC(CC(C3)C1)C2	0	0	0	0	0	0

High-throughput results: PubChem BioAssay, The Scripps Research Institute Molecular Screening Center
